Data taken from PubChem BioAssay AID504382 (The Scripps Research Institute Molecular Screening Center, 2011).
Out of some 2,500 compounds screened, about 460 (18%) were called active.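 Rule for the calls: active = mean activation above a cutoff of low control average plus 3 SD from the earlier screen (cut at about 12% in these data); inactive = the rest.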 Only a sample is shown.

Experiment: IANBD-channel fluorescence artefacts in buffer – biochemical, artefact control for cardiac RTF calcium sensitizer project, confirmation (AID 504382)
Conditions: IANBD fluorescence interference counterscreen, EC20 Ca2+, at 7.2 µM, stronger effect = higher value, scaled: EC20 calcium 0, EC100 calcium 100
Summary of the method: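 Medium: MOPS/KCl/MgCl2/EGTA/NTA/DTT buffer, pH 7.2 | Reagent: EC20 calcium, 0.472 mM | Compound dosing: 7.2 µM single dose | Times: 15 min compound exposure at 25 °C | Signal: Fluorescence, 480/540 nm | Measure: Interference relative to controls | Repeats: Triplicate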

| Structure (SMILES) | fluorescence artifact activation |
| --- | --- |
| Fc1ccc(-c2[nH]ncc2CN(CC2CCC2)CC2CCCO2)c(F)c1 (configuration not stated) | 8.43% (inactive) |
| CCOC(=O)C1CCCN(C2=NC(=O)/C(=C/c3ccc(N(C)C)cc3)S2)C1 (configuration not stated) | 0.84% (inactive) |
| CCCC(=O)Nc1ccc(-c2cnc(-c3ccc(NC(=O)CCC)cc3)nc2)cc1 | 0.08% (inactive) |
| Cc1cccn2c(=O)c3cc(C#N)c(=NC(=O)c4cccs4)n(CCCOC(C)C)c3nc12 | -0.06% (inactive) |
| CC(Oc1ccc(F)cc1)C(=O)Nc1sc2c(c1C(=O)NCc1cccnc1)CCCC2 (configuration not stated) | 9.94% (inactive) |
| CC(=O)Nc1ccc(Nc2c3c4c(cccc4n(C)c2=O)C(=O)c2ccccc2-3)cc1 | 5.51% (inactive) |
| CC(=O)N1CCCc2cc(S(=O)(=O)N3CCCC(C(=O)Nc4cccc(C)c4)C3)ccc21 (configuration not stated) | 0.1% (inactive) |
| CC(=O)c1ccc(NC(=O)C2CCCN(S(=O)(=O)c3c(C)[nH]c(=O)[nH]c3=O)C2)cc1 (configuration not stated) | 20.3% (active) |
| Cc1ccc(SCC(=O)c2sc(-c3ccccc3)nc2C)cc1 | 10.1% (inactive) |
| O=C(O)c1ccccc1CSc1nnnn1-c1ccccc1 | 13.5% (active) |
| COc1ccc(C(=O)NCC(=O)N2CCN(C(=O)c3ccco3)CC2)cc1OC | 23.6% (active) |
| CCCCCCCCOc1ccc(C2OC34CCCCC3C(C#N)(C#N)C2(C#N)C(=N)O4)cc1 (configuration not stated) | 4.01% (inactive) |
| CCc1ccc(/C=C2/C(=O)N(C)C(=S)N2CC(=O)OC)s1 | 2.56% (inactive) |
| Oc1ccc2nnc3c(Br)cnn3c2c1 | 0.07% (inactive) |
| Cc1cc(NC(=O)/C(C#N)=C\c2ccc(-c3ccc(SC(F)F)cc3)o2)n(-c2ccccc2)n1 | 136% (active) |
| CN(C)c1ccc(/C=C2\SC(=S)N(Nc3ncc(C(F)(F)F)cc3Cl)C2=O)cc1 | 1.93% (inactive) |
| CCOC(=O)C1(Cc2cccc(OC)c2)CCCN(Cc2nccn2CC)C1 (configuration not stated) | 0.29% (inactive) |
| COC(=O)CN1C(=S)N(c2ccc(OC)cc2)C(=O)/C1=C/c1ccc(N2CCOCC2)cc1 | -0.04% (inactive) |
| CCOC(=O)/C(=C\c1c[nH]c2ccccc12)NC(C)=O | 7.92% (inactive) |
| O=C1c2cccc3cccc(c23)C(=O)N1CC1CCN(S(=O)(=O)c2ccc(F)cc2)CC1 | 34.6% (active) |
| O=C(NCc1ccco1)c1cccc2c1C(=O)c1ccc(N3CCCC3)cc1S2(=O)=O | 0.41% (inactive) |
| OCCN(CCO)c1nc(N2CCCCC2)c2nc(N(CCO)CCO)nc(N3CCCCC3)c2n1 | 11.3% (inactive) |
| OCCNCc1cccc(OCc2ccc(Cl)cc2)c1 | 61% (active) |
| CN(N=Nc1nc[nH]c1C(=O)NN)C1CCCCC1 | 0.38% (inactive) |
| NC(=O)c1ccccc1N/C=C/C(=O)c1ccc(Cl)cc1Cl | 1.35% (inactive) |

| Structure (SMILES) | fluorescence artifact activation |
| --- | --- |
| CCOC(=O)C(C)Sc1nnc(Cc2cc(=O)[nH]c(=O)[nH]2)n1-c1ccc(Cl)cc1 (configuration not stated) | 0.21% (inactive) |
| CC(C(=O)NNS(=O)(=O)c1cccc(C(F)(F)F)c1)n1nnc(N2CCOCC2)n1 (configuration not stated) | 0.4% (inactive) |
| O=C1c2ccccc2-c2onc3c(N4CCN(CCO)CC4)cc(N4CCN(C(=O)c5ccco5)CC4)c1c23 | 0.06% (inactive) |
| CCN(CC)c1ccc(/C=C(/C#N)C(=O)NCc2ccccc2)o1 | 0.1% (inactive) |
| Cc1ccc(/C=C2/NC(=O)N(Cc3ccccc3)C2=O)s1 | 0.01% (inactive) |
| COc1ccc(OC)c(NC(=O)c2cc(S(=O)(=O)N(C)C)ccc2N2CCCC2)c1 | 0.05% (inactive) |
| CC(C)NC(=S)N/N=C/c1sc(N2CCCCC2)nc1-c1cccs1 | 0.18% (inactive) |
| COc1ccccc1C(=O)Nc1ccc(OC(C)C(=O)N2CCOCC2)cc1 (configuration not stated) | 822% (active) |
| CCCCC1OC23CCCCC2C(C#N)(C(=N)O3)C1(C#N)C#N (configuration not stated) | -0.04% (inactive) |
| O=C(NC(=S)Nc1ccc2oc(=O)ccc2c1)c1ccco1 | 33.8% (active) |
| COc1cccc(S(=O)(=O)Nc2cccc(C(=O)N3CCCCCC3)c2)c1 | 0.03% (inactive) |
| O=C(NCCc1ccccc1)c1ccc(Cl)nc1 | 5.54% (inactive) |
| CC(C)c1ccc(OCC(=O)NC(Cc2c[nH]c3ccccc23)C(=O)O)cc1 (configuration not stated) | 0.01% (inactive) |
| CCCC(=O)NCCCc1nc2ccccc2n1C | 43.2% (active) |
| CCN1/C(=C2\SC(=S)N(Cc3ccccc3)C2=O)Sc2ccccc21 | 0.08% (inactive) |
| CCc1cc(=O)n2c([nH]c3ccccc32)c1C#N | 0.24% (inactive) |
| Cc1c2ccccc2nc2c(F)c(N(C)C)c(F)c(F)c12 | 0.16% (inactive) |
| Cc1ccc(C(=O)/C=C/c2cn(CC(O)CN3CCOCC3)c3ccccc23)cc1 (configuration not stated) | 0.01% (inactive) |
| CN(C)C(CNC(=O)c1cccc(S(=O)(=O)N(C)C)c1)c1ccccc1 (configuration not stated) | 4.02% (inactive) |
| O=C(Cn1ncc2c3ccccc3n(Cc3cccc(Cl)c3)c2c1=O)NCC1CCCO1 (configuration not stated) | 0.38% (inactive) |
| COc1ccc(Nc2cc(C)nc3ccc(OC)cc23)cc1 | 0.01% (inactive) |
| O=C1S/C(=C/c2ccc(N3CCOCC3)o2)C(=O)N1Cc1ccc(F)cc1 | 16.8% (active) |
| CCOc1ccc(NC(=O)C2CC(=O)N=C(N)S2)cc1 (configuration not stated) | 0.11% (inactive) |
| CSc1c(CC(=O)NCCO)n(C)c2ccccc12 | 4.19% (inactive) |
| COC(=O)Cc1ccc(NC(=S)NCCCN2CCOCC2)cc1 | -0.02% (inactive) |

| Structure (SMILES) | fluorescence artifact activation |
| --- | --- |
| O=C(NCc1cccc(F)c1)c1cccc2c1C(=O)c1ccc(N3CCC(Cc4ccccc4)CC3)cc1S2(=O)=O | 3.97% (inactive) |
| COC(=O)C1CCN(C(=O)CN2C(=O)c3ccccc3S2(=O)=O)CC1 | 818% (active) |
| CCOC(=O)C1=C(C)N=c2s/c(=C/c3ccc(OCC(=O)O)c(OC)c3)c(=O)n2C1c1ccc(Cl)cc1 (configuration not stated) | -0.04% (inactive) |
| CCn1c(CSCc2ccccc2)n[nH]c1=S | 0.18% (inactive) |
| CN1/C(=C\C=C2/SC(=S)NC2=O)C(C)(C)c2ccccc21 | 0.11% (inactive) |
| Nc1ccc2nc3c(=O)n(C4CCCCC4)c(=O)[nH]c3nc2c1 | 1.78% (inactive) |
| CC1CCCCN1C(=O)Cn1nnc(-c2cccnc2)n1 (configuration not stated) | 1.03% (inactive) |
| CC(C)OC(=O)CC(=O)CSc1nc(-c2ccc(F)cc2)cc(-c2ccccc2)c1C#N | 17.5% (active) |
| C[C@H]1CCC(=O)N([C@H](CSc2ccc(Br)cc2)Cc2ccccc2)CC1 | 0.11% (inactive) |
| O=S(=O)(/C=C/c1ccccc1)N1CCc2ccccc2C1 | 0.07% (inactive) |
| COc1ccc(/C=C2\Oc3cc(OCC(=O)N4CCC[C@H]4CO)ccc3C2=O)c(OC)c1 | 0.23% (inactive) |
| CCn1c(C)c(CCC(=O)O)c(=O)n2nc(-c3ccccc3OC)cc12 | 0.2% (inactive) |
| c1ccc2c(c1)CCCN2Cc1nnnn1CC1CCCO1 (configuration not stated) | 0.36% (inactive) |
| N=C1/C(=C\c2coc3ccccc3c2=O)C(=O)N=C2SC(c3ccncc3)=NN12 | 7.67% (inactive) |
| c1ccc(CCC2=NCCn3cccc32)cc1 | 4.53% (inactive) |
| COC(=O)CCC(=O)OC1(C)C(=O)C=C2C=C(C3CC3)N(c3cccc(C#N)c3)C=C2C1=O (configuration not stated) | -0.02% (inactive) |
| CCC(=O)Nc1nc2c(c(=O)[nH]1)CCCC2 | 0.02% (inactive) |
| CCCCN1C(=O)/C(=C/C=C2\Oc3ccccc3N2CC)SC1=S | 16.6% (active) |
| COc1ccc(OCCNC(=O)c2ccc(C)cc2)cc1 | 6.32% (inactive) |
| CC/C(=N/Nc1cccc(C)c1)c1cnnc(SC)n1 | 3.63% (inactive) |
| CCc1cc[n+](-c2nc([O-])sc2C=O)cc1 | 2.36% (inactive) |
| COc1ccc(C(=O)c2sc3nc(C)cc(-c4cccs4)c3c2N)cc1 | 6.39% (inactive) |
| Oc1[nH]c2ccccc2c1N=Nc1ccc(F)cc1 | 34.1% (active) |
| COc1ccc(C(=O)c2sc3nc(-c4ccccc4)ccc3c2N)cc1 | 21.8% (active) |
| CC(C)c1ccc(C2c3[nH]c4ccccc4c3C[C@H]3C(=O)N(c4ccccc4C(=O)N4CCC(C(=O)O)CC4)C(=O)N23)cc1 (some centres not stated) | 0.07% (inactive) |

| Structure (SMILES) | fluorescence artifact activation |
| --- | --- |
| COc1cc(NC(=O)C2CCCCN2)ccc1OCC(C)C (configuration not stated) | 2.06% (inactive) |
| Cc1cc(-n2c(=O)c(C#N)cc3c(=O)n4ccccc4nc32)no1 | 0.34% (inactive) |
| COc1ccc(NC(=O)Cc2ccccc2)cn1 | 0.04% (inactive) |
| O=C(CCC1CCCN(C(=O)c2ccncc2)C1)NCc1ccc(F)c(F)c1 (configuration not stated) | 0.02% (inactive) |
| COc1ccc(NC(=O)c2cccc(-c3ccc(O)cc3)c2)cn1 | -0.04% (inactive) |
| COc1cccc2c1C(=O)c1c(O)c3c(c(O)c1C2=O)CC(O)(C(C)=O)CC3OC1CC(N(C)C)C(O)C(C)O1 (configuration not stated) | 0% (inactive) |
| COc1ccc(CCNC(=O)CN(C)S(=O)(=O)c2ccc3c(c2)CCC(=O)N3)cc1OC | -0.01% (inactive) |
| COc1ccc(N2CC(C(=O)Nc3nc(-c4ccccc4)c(C(C)=O)s3)CC2=O)c(OC)c1 (configuration not stated) | 0.16% (inactive) |
| O=c1oc2c(O)cccc2cc1-c1nc2ccccc2[nH]1 | 0.04% (inactive) |
| COc1ccc(/C=N/NC(=O)Cn2c(Cc3ccc(OC)c(OC)c3)nc3ccccc32)cc1 | 1.63% (inactive) |
| COC(=O)c1ccccc1-c1c2ccc(=N)cc-2oc2cc(N)ccc12 | 0.05% (inactive) |
| C=CCn1c(SCC(=O)Nc2nccs2)nnc1-c1ccco1 | 0.29% (inactive) |
| O=C(COC(=O)C1(c2ccccc2F)CCCC1)Nc1ncc(C(F)(F)F)cc1Cl | -0.01% (inactive) |
| COc1ccc(-n2nnnc2SCC(=O)c2cc3ccccc3o2)cc1 | 12.4% (active) |
| CC1(C)c2ccccc2N2CC(=O)N(CC(N)=O)C21C (configuration not stated) | 20.9% (active) |
| CC[n+]1ccc(/C=C/c2c[nH]c3ccccc23)cc1 | 59.8% (active) |
| COc1cc2c3nnc(-c4ccc(F)cc4)c-3cn(Cc3cccc(C)c3)c2cc1OC | 0.48% (inactive) |
| CCCNS(=O)(=O)c1ccc2c(c1)n(C)c(=O)n2C | 1.63% (inactive) |
| O=C(NN1C(=O)c2ccccc2NC1c1ccco1)c1ccccc1 (configuration not stated) | 0.03% (inactive) |
| O=C(O)c1ccc(O)c(O)c1 | -0.01% (inactive) |
| O=C(COc1ccc(Cl)cc1)NCc1ccccc1 | 0.08% (inactive) |
| CCN(CC)CCN1C(=O)c2cccc3cc(N)cc(c23)C1=O | 24.6% (active) |
